Published values of several laboratories.
Target: Serine/threonine-protein kinase 38 (STK38, Homo sapiens, UniProt Q15208)

Cn1c2c(c3ccc(Cl)c(Cl)c31)C(C#N)C1(CCOCC1)NC2=O (stereo not drawn)  ΔTm (thermal stability; DSF; 10 µM): 0 °C
O=C(Nc1cnn(-c2csc(C(=O)NC3COC3)c2)c1)Nc1ccccc1Cl  remaining activity (enzyme activity; inhibitor; 5 µM): 99.2%
Cc1ccc(C(=O)Nc2ccc(CN3CCN(C)CC3)c(C(F)(F)F)c2)cc1C#Cc1cnc2cccnn12  remaining activity (enzyme activity; inhibitor; 23.5 nM): 78%
CC1(C)NC(=O)c2[nH]c3c(Cl)c(Cl)ccc3c2C1C#N (stereo not drawn)  ΔTm (thermal stability; DSF; 10 µM): -0.1 °C
O=C1Nc2ccc(Cl)cc2C1=Cc1cc(Cl)c(O)c(Cl)c1  remaining signal (cell-free assay; 0.5 µM): 85.4%
Cn1c2c(Cl)c(Cl)ccc2c2cc(N)[nH]c(=O)c21  ΔTm (thermal stability; DSF; 10 µM): -0.2 °C
Nc1ncnc2occ(-c3ccc(NC(=O)Nc4cc(C(F)(F)F)ccc4F)cc3)c12  remaining signal (cell-free assay; inhibitor; 20 µM): 31%
Cc1cc(NC(=O)c2cccc(S(F)(F)(F)(F)F)c2)cc(-n2ccn3nc(-c4cccnc4)cc23)c1  remaining binding (cell-free assay; competition with immobilised ligand; 1 µM): 92.3%
O=C1NC(=O)c2cc(Nc3ccc(F)cc3)c(Nc3ccc(F)cc3)cc21  remaining signal (cell-free assay; 0.5 µM): 85.5%
CCN1CCN(Cc2ccc(NC(=O)c3ccc(C)c(/C=C/c4cnc5[nH]ccc5c4OC)c3)cc2C(F)(F)F)CC1  inhibition (target engagement in cells; inhibitor; chemoproteomics; A-375; 0.5 µM): -0.843%
CCC(=N\O)/C(C)=C/c1ccc(F)cc1  remaining binding (cell-free assay; competition with immobilised ligand; 1 µM): 94%
O=C(Nc1cnn(-c2csc(C(=O)NC3COC3)c2)c1)Nc1c(F)cccc1Cl  remaining activity (enzyme activity; inhibitor; 5 µM): 95.5%
CN([C@@H]1CCc2c(CC(=O)O)c3cc(S(C)(=O)=O)ccc3n2C1)S(=O)(=O)c1ccc(F)cc1  remaining binding (cell-free assay; competition with immobilised ligand; 1 µM): 85%
CCN1CCN(Cc2ccc(NC(=O)c3ccc(C)c(Oc4ccnc5[nH]ccc45)c3)cc2C(F)(F)F)CC1  inhibition (target engagement in cells; inhibitor; chemoproteomics; A-375; 5 µM): -0.846%
Cn1c2c(Cl)c(Cl)ccc2c2cc[nH]c(=O)c21  ΔTm (thermal stability; DSF; 10 µM): 0 °C
O=S(=O)(NC1CCC(c2cc(F)ccc2F)(S(=O)(=O)c2ccc(Cl)cc2)CC1)C(F)(F)F (stereo not drawn)  remaining binding (cell-free assay; competition with immobilised ligand; 1 µM): 100%
CCC1(CC)NC(=O)c2c(c3ccc(Cl)c(Cl)c3n2C)C1C#N (stereo not drawn)  ΔTm (thermal stability; DSF; 10 µM): 1.1 °C
c1ccc(N2CCN(Cc3nc4ccccc4[nH]3)CC2)nc1  remaining binding (binding; competition with immobilised ligand; 1 µM): 89%
